According to PubChem BioAssay:
Calls of active or inactive are those of the source.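 The calls were made as follows, unless noted: active = viability at or under a set limit in both replicates, limit being median viability minus 3 SD (cut at about 48% in these data, passing the limit was not always enough); inconclusive = at or under the limit in just one replicate; inactive = at or above the limit in both replicates.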 Peptide text beside a SMILES is read from it.

Tests used:
[1] = molecular target: Pantothenate synthetase (Mycobacterium tuberculosis (strain ATCC 25618 / H37Rv)) (UniProt P9WIL5); assay: Coupled enzyme confirmation of inhibitors against recombinant Mtb PanC (AID 375; call rule not given here;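 also: 0% = full reaction with vehicle and 100% = no enzyme background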); conditions: coupled enzyme assay; at 10 µM, stronger effect = higher value
Sequence of Pantothenate synthetase (Mycobacterium tuberculosis (strain ATCC 25618 / H37Rv)) (P9WIL5 whole entry, looked up): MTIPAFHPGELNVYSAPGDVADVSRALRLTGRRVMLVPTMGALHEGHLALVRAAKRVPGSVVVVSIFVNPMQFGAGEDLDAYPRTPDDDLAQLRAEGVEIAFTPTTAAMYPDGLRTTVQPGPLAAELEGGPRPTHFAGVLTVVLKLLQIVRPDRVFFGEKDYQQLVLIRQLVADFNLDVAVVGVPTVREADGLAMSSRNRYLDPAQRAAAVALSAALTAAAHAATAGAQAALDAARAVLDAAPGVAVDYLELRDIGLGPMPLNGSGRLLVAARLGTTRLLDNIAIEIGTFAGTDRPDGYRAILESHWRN

[2] = reduced viability of SK-BR-3 breast cancer cells – cell-based, 24 h, human, pilot screen (AID 572;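 active = viability at or below 10% of carrier control in both of two separate runs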;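 also: compound exposure lasted between 18 and 24 h rather than exactly 24 h; 100% = carrier-treated control wells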); conditions: SK-BR-3 viability, CellTiter-Glo luminescence, at 10 µM, stronger effect = lower value
[3] = HUVEC growth inhibition – cell-based, human, primary screen (AID 575;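 active = viability at or below 30% in both replicate assays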;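 also: 100% = median of untreated cell wells with 0.1% DMSO on each plate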); conditions: HUVEC proliferation, CellTiter-Glo luminescence, 72 h; at 10 µM; stronger effect = lower value
Outline: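 System: primary human umbilical vein endothelial cells; Quantity: 1250 endothelial cells in each well; Buffer or medium: supplemented EBM, 2% fetal bovine serum; Doses: one dose, 10 µM final, 0.1% DMSO; Incubation: 72 h compound incubation; Technique: ATP-based CellTiter-Glo luminescent read; Evaluation: percent of median DMSO-control luminescence; Controls: vehicle and MePR control wells.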

[4] = H69AR cell proliferation blockers – human, duplicate replicates, primary screen (AID 580); conditions: H69AR lung tumor cells viability, ATP luminescence, 72 h; at 10 µM; stronger effect = lower value;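 also: 100% = mean luminescence of untreated wells and 0% = no signal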
[5] = MRP1 drug-resistance reversers in H69AR cells – cell-based, doxorubicin co-treatment, pilot screen (AID 601;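 active = viability loss from added drug above about 55%, and viability with drug at most 40%, in both replicates, limit read from the data, passing the limit was not always enough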); conditions: CellTiter-Glo, 72 h, at 10 µM; for differential viability (reversal): stronger effect = higher value
[6] = yeast transport mutant growth inhibition pilot in 384-well plates, post-Golgi transport modulator project (AID 636; in the data active = inhibition above about 31%); conditions: absorbance 615 nm, about 18 h, stronger effect = higher value
[7] = growth suppression of yeast trafficking mutant, preliminary HTS, modulators of trafficking downstream of Golgi apparatus project, 1536-format plate, OD 615 nm (AID 637; in the data active = inhibition above about 30%); conditions: yeast transport mutant growth, absorbance 615 nm, 18 h; stronger effect = higher value
[8] = H69AR cells + 2 uM doxorubicin, measured here: viability with 2 uM doxorubicin, stronger effect = lower value
[9] = H69AR cells, compound alone cytotoxicity

Structure (SMILES) | inhibition [1] | viability [2] | viability [3] | viability [4] | differential viability (reversal) ([5]; H69AR cells + 2 uM doxorubicin) | viability [5, 8] [%] | viability [5, 9] [%] | inhibition [6] | inhibition [7]
CC(C)OCCCNC(=O)c1c(N)n(Cc2cccs2)c2nc3ccccc3nc12 | 0% (inactive) | 26% | 6.24% (active) | 61.1% (inactive) | -18.8% (inactive) | 79.8 | 61.1 | -2.47% (inactive) | -7.33% (inactive)
CC(C)(C)P(=O)(c1ccncc1)N1CCCC1 (stereo not given) | 4% (inactive) | 111% (inactive) | 105% (inactive) | 92.8% (inactive) | -5.79% (inactive) | 98.6 | 92.8 | -7.3% (inactive) | -2.18% (inactive)
CN(C)[C@@H]1C(=O)C(C(N)=O)=C(O)[C@@]2(O)C(=O)C3=C(O)c4c(O)cccc4[C@@](C)(O)[C@H]3C[C@@H]12 | 2% (inactive) | 91% (inactive) | 102% (inactive) | 102% (inactive) | 11.8% (inactive) | 89.8 | 102 | 0.13% (inactive) | -2% (inactive)
CC(C)[C@H]1C(=O)N2CCC[C@H]2[C@]2(O)O[C@](NC(=O)[C@@H]3C=C4c5cccc6[nH]cc(c56)C[C@H]4N(C)C3)(C(C)C)C(=O)N12 | 5% (inactive) | 104% (inactive) | 86.4% (inactive) | 104% (inactive) | 0.81% (inactive) | 103 | 104 | -0.78% (inactive) | 7.17% (inactive)
C#C[C@]1(O)CC[C@H]2[C@@H]3CCC4=CC(=O)CC[C@]4(C)[C@H]3CC[C@@]21C | 4% (inactive) | 101% (inactive) | 91.6% (inactive) | 91.3% (inactive) | -13.7% (inactive) | 105 | 91.3 | -1.69% (inactive) | 11.2% (inactive)
CC(CCc1ccccc1)NC(C)C(O)c1ccc(O)cc1 (stereo not given) | 4% (inactive) | 87% (inactive) | 87.5% (inactive) | 97.2% (inactive) | 1.7% (inactive) | 95.5 | 97.2 | -0.26% (inactive) | -3% (inactive)
CC(=O)[C@@]1(O)CC[C@H]2[C@@H]3CC=C4C[C@@H](O)CC[C@]4(C)[C@H]3CC[C@@]21C | 0% (inactive) | 89% (inactive) | 84.6% (inactive) | 89.8% (inactive) | 5.5% (inactive) | 84.3 | 89.8 | -0.26% (inactive) | 4.33% (inactive)
CNCC(O)c1ccc(O)cc1 (stereo not given) | 0% (inactive) | 120% (inactive) | 95.6% (inactive) | 102% (inactive) | 15.7% (inactive) | 85.9 | 102 | -1.82% (inactive) | 8.83% (inactive)
OC(CNC1CCCCC1)c1ccccc1 (stereo not given) | 7% (inactive) | 104% (inactive) | 111% (inactive) | 98% (inactive) | 12.3% (inactive) | 85.7 | 98 | -2.67% (inactive) | -2.55% (inactive)
CCN1c2nc3ccccn3c(=O)c2CC2(C(=O)N(C)C(=O)N(C)C2=O)C1C (stereo not given) | 0% (inactive) | 119% (inactive) | 104% (inactive) | 96% (inactive) | 5.97% (inactive) | 90 | 96 | -9.18% (inactive) | 2.9% (inactive)
C=C1CC[C@@]2(O)[C@H]3Cc4ccc(O)c5c4[C@@]2(CCN3CC2CC2)[C@H]1O5 | 0% (inactive) | 101% (inactive) | 95.2% (inactive) | 110% (inactive) | 14.7% (inactive) | 95.5 | 110 | -1.43% (inactive) | 6.83% (inactive)
C[N+]1(C)[C@@H]2CC(OC(=O)[C@H](CO)c3ccccc3)C[C@H]1[C@@H]1O[C@@H]12 (stereo not given in full) | 0% (inactive) | 97% (inactive) | 101% (inactive) | 106% (inactive) | 8.56% (inactive) | 97.7 | 106 | -2.21% (inactive) | 8.67% (inactive)
CC(C)C[C@H](NC(=O)[C@@H]1CCCN1C(=O)[C@@H](N)Cc1ccc(O)cc1)C(=O)NCC(N)=O (H-YPLG-NH2) | 0% (inactive) | 105% (inactive) | 96.2% (inactive) | 97.6% (inactive) | 0.84% (inactive) | 96.8 | 97.6 | -2.73% (inactive) | 0.33% (inactive)
CCCC(=O)OCC[N+](C)(C)C | 0% (inactive) | 83% (inactive) | 93.4% (inactive) | 101% (inactive) | -4.88% (inactive) | 106 | 101 | 1.04% (inactive) | 40.7% (active)
O=C(O)Cn1cc(C(=O)c2ccccc2)c2ccccc21 | 0% (inactive) | 89% (inactive) | 104% (inactive) | 94.7% (inactive) | -1.34% (inactive) | 96 | 94.7 | -7.07% (inactive) | -0.36% (inactive)
